What was measured:
Vasopressin V1a receptor [1] = biological target: T1, Vasopressin V1a receptor (Homo sapiens, UniProt P37288); experiment: Inhibition of [3H]AVP binding to recombinant human vasopressin V1a receptor
Outline: (§1)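 Competition binding on membranes from HEK-293 cells transfected with recombinant human V1a or V2 receptor; Ki values reported in nM.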
Target sequence in this assay (P37288 whole entry): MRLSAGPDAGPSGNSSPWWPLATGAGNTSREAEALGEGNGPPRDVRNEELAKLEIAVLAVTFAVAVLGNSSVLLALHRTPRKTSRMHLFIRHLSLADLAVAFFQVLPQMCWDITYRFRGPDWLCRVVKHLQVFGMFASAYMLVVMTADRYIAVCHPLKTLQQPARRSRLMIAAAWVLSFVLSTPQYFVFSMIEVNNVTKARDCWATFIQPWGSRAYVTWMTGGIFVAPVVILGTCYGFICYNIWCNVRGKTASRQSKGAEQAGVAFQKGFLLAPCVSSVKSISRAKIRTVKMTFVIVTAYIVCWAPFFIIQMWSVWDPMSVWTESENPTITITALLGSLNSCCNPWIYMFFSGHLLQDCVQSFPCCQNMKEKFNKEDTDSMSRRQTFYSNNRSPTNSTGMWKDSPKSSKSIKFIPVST

Vasopressin V2 receptor [2] = biological target: T2, Vasopressin V2 receptor (Homo sapiens, UniProt P30518); experiment: Inhibition of [3H]AVP binding to recombinant human vasopressin V2 receptor; outline: as §1
Vasopressin V1a receptor [3] = biological target: T1, Vasopressin V1a receptor; experiment: Inhibition of 1 nM AVP-induced calcium mobilisation in cells expressing human vasopressin V1a receptor
Outline: (§2)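 HEK-293 cells expressing human receptor stimulated with 1 nM AVP; antagonism read as change in intracellular Ca2+ (V1a) or cAMP accumulation (V2).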
Target sequence in this assay (P37288 whole entry): as above

Vasopressin V2 receptor [4] = biological target: T2, Vasopressin V2 receptor; experiment: Inhibition of 1 nM AVP-induced cAMP accumulation in cells expressing human vasopressin V2 receptor; type: functional; outline: as §2
Vasopressin V1a receptor [5] = biological target: T1, Vasopressin V1a receptor; experiment: Inhibition of [3H]AVP binding to recombinant human vasopressin V1a receptor at 100 nM
Target sequence in this assay (P37288 whole entry, looked up): as the sequence (P37288 whole entry) above

Vasopressin V1a receptor [6] = biological target: T1, Vasopressin V1a receptor; experiment: Inhibition of [3H]AVP binding to recombinant human vasopressin V1a receptor at 1000 nM
Target sequence in this assay (P37288 whole entry, looked up): as the sequence (P37288 whole entry) above

T2 sequence (P30518 whole entry): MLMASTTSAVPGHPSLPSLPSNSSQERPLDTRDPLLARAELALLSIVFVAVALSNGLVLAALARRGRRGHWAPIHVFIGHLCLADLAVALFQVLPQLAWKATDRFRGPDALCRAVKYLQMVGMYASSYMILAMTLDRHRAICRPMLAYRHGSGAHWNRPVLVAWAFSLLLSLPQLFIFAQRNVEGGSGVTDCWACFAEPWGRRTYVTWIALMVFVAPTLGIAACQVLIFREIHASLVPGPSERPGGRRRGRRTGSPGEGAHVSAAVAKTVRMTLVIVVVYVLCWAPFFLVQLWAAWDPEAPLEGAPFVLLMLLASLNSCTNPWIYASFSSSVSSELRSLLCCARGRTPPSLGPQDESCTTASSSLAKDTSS

| Ki (Vasopressin V1a receptor [1]) | Ki (Vasopressin V2 receptor [2]) | Ki (Vasopressin V1a receptor [3]) | Ki (Vasopressin V2 receptor [4]) | inhibition (Vasopressin V1a receptor [5]) | inhibition (Vasopressin V1a receptor [6]) | SMILES |
| --- | --- | --- | --- | --- | --- | --- |
| Not Active | 4.2 nM | 4.2 µM | 11 nM | – | – | O=C(Nc1ccc(C(=O)N2C[C@H]3COCCN3Cc3ccccc32)c(Cl)c1)c1ccccc1-c1ccc(O)cc1 |
| Not Active | 15 nM | – | – | – | – | COc1cc(NC(=O)c2ccccc2-c2ccccc2)ccc1C(=O)N1CC2CSCCN2Cc2ccccc21 (centres undefined) |
| 490 nM | 11 nM | – | – | – | – | O=C(Nc1ccc(C(=O)N2CC3CSCCN3Cc3ccccc32)c(Cl)c1)c1ccccc1-c1ccccc1 (centres undefined) |
| 24 nM | 0.9 nM | 0.6 µM | 4 nM | – | – | O=C(Nc1ccc(C(=O)N2C[C@H]3COCCN3Cc3ccccc32)c(Cl)c1)c1ccccc1-c1ccccc1 |
| 110 nM | 3.2 nM | – | – | – | – | O=C(Nc1ccc(C(=O)N2CC3CSCCN3Cc3ccccc32)c(O)c1)c1ccccc1-c1ccccc1 (centres undefined) |
| Not Active | 60 nM | 14 µM | 300 nM | – | – | Cc1ccc(F)cc1C(=O)Nc1ccc(C(=O)N2CC3CSCCN3Cc3ccccc32)c(Cl)c1 (centres undefined) |
| Not Active | 9 nM | – | – | – | – | O=C(Nc1ccc(C(=O)N2CC3CSCCN3Cc3ccc(F)cc32)cc1)c1ccccc1-c1ccccc1 (centres undefined) |
| 49 nM | – | 8 µM | – | – | – | O=C(Nc1ccc(C(=O)N2CC3CSCCN3Cc3ccccc32)cc1)c1ccccc1-c1ccccc1 (centres undefined) |
| 640 nM | 15 nM | 14 µM | 170 nM | – | – | O=C(Nc1ccc(C(=O)N2CC3COCCN3Cc3ccccc32)c(Cl)c1)c1ccccc1-c1ccccc1 (single isomer, unassigned) |
| Not Active | 10 nM | – | – | – | – | O=C(Nc1ccc(C(=O)N2CC3CSCCN3Cc3ccccc32)c(F)c1)c1ccccc1-c1ccccc1 (centres undefined) |
| Not Active | 18 nM | – | – | – | – | O=C(Nc1ccc(C(=O)N2CC3CSCCN3Cc3ccc(F)c(F)c32)cc1)c1ccccc1-c1ccccc1 (centres undefined) |
| Not Active | 13 nM | 1.9 µM | 70 nM | – | – | O=C(Nc1ccc(C(=O)N2C[C@H]3COCCN3Cc3ccccc32)c(Cl)c1)c1cc(O)ccc1-c1ccccc1 |
| Not Active | 37 nM | 14 µM | 70 nM | – | – | O=C(Nc1ccc(C(=O)N2CC3CSCCN3Cc3ccccc32)c(Cl)c1)c1cc(F)ccc1-c1ccccc1 (centres undefined) |
| 410 nM | 3.7 nM | – | – | – | – | O=C(Nc1ccc(C(=O)N2CC3CSCCN3Cc3ccccc32)c(Cl)c1)c1ccc(F)cc1-c1ccccc1 (centres undefined) |
| Not Active | 4.2 nM | 1.3 µM | 5 nM | – | – | COc1ccc(C(=O)Nc2ccc(C(=O)N3C[C@H]4COCCN4Cc4ccccc43)c(Cl)c2)c(-c2ccccc2)c1 |
| Not Active | 1.9 nM | 0.7 µM | 2 nM | – | – | O=C(Nc1ccc(C(=O)N2C[C@H]3COCCN3Cc3ccccc32)c(Cl)c1)c1ccc(F)cc1-c1ccccc1 |

| Ki (Vasopressin V1a receptor [1]) | Ki (Vasopressin V2 receptor [2]) | Ki (Vasopressin V1a receptor [3]) | Ki (Vasopressin V2 receptor [4]) | inhibition (Vasopressin V1a receptor [5]) | inhibition (Vasopressin V1a receptor [6]) | SMILES |
| --- | --- | --- | --- | --- | --- | --- |
| 250 nM | 3.7 nM | 14 µM | 17 nM | – | – | O=C(Nc1ccc(C(=O)N2C[C@H]3CSCCN3Cc3ccccc32)c(Cl)c1)c1ccccc1-c1ccccc1 |
| 44 nM | 2.3 nM | 6 µM | 23 nM | – | – | Cc1ccc(F)cc1C(=O)Nc1ccc(C(=O)N2Cc3cccn3Cc3ccccc32)c(Cl)c1 [LIXIVAPTAN] |
| Not Active | 17 nM | – | – | – | – | COc1ccc(-c2ccccc2)c(C(=O)Nc2ccc(C(=O)N3C[C@H]4COCCN4Cc4ccccc43)c(Cl)c2)c1 |
| Not Active | 2.8 nM | 1.9 µM | 3 nM | – | – | COc1ccc(-c2ccccc2C(=O)Nc2ccc(C(=O)N3C[C@H]4COCCN4Cc4ccccc43)c(Cl)c2)cc1 |
| Not Active | 65 nM | 1.4 µM | 40 nM | – | – | O=C(Nc1ccc(C(=O)N2CC3CS(=O)(=O)CCN3Cc3ccccc32)cc1)c1ccccc1-c1ccccc1 (centres undefined) |
| – | 3.7 nM | – | 16 nM | 69% | – | O=C(Nc1ccc(C(=O)N2C[C@H]3COCCN3Cc3ccccc32)cc1)c1ccccc1-c1ccccc1 |
| 30 nM | – | 1.6 µM | – | – | – | O=C(Nc1ccc(C(=O)N2C[C@H]3COCCN3Cc3ccccc32)c(Cl)c1)c1ccc(O)cc1-c1ccccc1 |
| Not Active | 10 nM | – | – | – | – | O=C(Nc1ccc(C(=O)N2CC3CSCCN3Cc3cccc(Cl)c32)cc1)c1ccccc1-c1ccccc1 (centres undefined) |
| 100 nM | 2.8 nM | 2 µM | 12 nM | – | – | Cc1ccc(F)cc1C(=O)Nc1ccc(C(=O)N2C[C@H]3COCCN3Cc3ccccc32)c(Cl)c1 |
| 18 nM | 8 nM | 14 µM | 23 nM | – | – | Cc1ccc2c(c1)N(C(=O)c1ccc(NC(=O)c3ccccc3-c3ccccc3)cc1)CC1CSCCN1C2 (centres undefined) |
| Not Active | 3.7 nM | 3.4 µM | 2 nM | – | – | COc1cccc(-c2ccccc2C(=O)Nc2ccc(C(=O)N3C[C@H]4COCCN4Cc4ccccc43)c(Cl)c2)c1 |
| Not Active | 10 nM | – | – | – | – | Cc1cc(NC(=O)c2ccccc2-c2ccccc2)ccc1C(=O)N1CC2CSCCN2Cc2ccccc21 (centres undefined) |
| 84 nM | – | 1.4 µM | – | – | – | O=C(Nc1ccc(C(=O)N2C[C@H]3CSCCN3Cc3ccccc32)cc1)c1ccccc1-c1ccccc1 |
| Not Active | 5 nM | 11 µM | 20 nM | – | – | O=C(Nc1ccc(C(=O)N2C[C@H]3COCCN3Cc3ccccc32)c(Cl)c1)c1ccccc1-c1cccc(O)c1 |
| 290 nM | – | 1.3 µM | – | – | – | O=C(Nc1ccc(C(=O)N2C[C@@H]3CSCCN3Cc3ccccc32)cc1)c1ccccc1-c1ccccc1 |
| – | 11 nM | 6.4 µM | 12 nM | – | 62% | O=C(Nc1ccc(C(=O)N2C[C@H]3COCCN3Cc3ccccc32)c(Cl)c1)c1cc(F)ccc1-c1ccccc1 |

Reference: ChEMBL document CHEMBL1146755, “Potent nonpeptide vasopressin receptor antagonists based on oxazino- and thiazinobenzodiazepine templates” (Bioorg Med Chem Lett, 2004)
